The source made the active and inactive calls. No cut-off for these calls is given here.
Tests used:
[1] = Cytotoxicity against human 1A9/A8 cells by MTT assay; type: functional, cell-based
How it was run: (§1)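 MTT assay run as a modified version of an earlier method. IC50 in nM is the mean ± SEM of three independent assays. Relative resistance is the IC50 in the resistant line (1A9 tubulin mutants, or βIII-transfected HeLa) divided by the IC50 in the parental line (1A9 or HeLa).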

[2] = tested on: HeLa; assay: Cytotoxicity against human HeLa cells transfected with wild-type tubulin beta3 by MTT assay; type: functional, cell-based; how it was run: as §1
[3] = tested on: HeLa; assay: Resistance ratio of IC50 for human HeLa cells transfected with wild-type tubulin beta3 to IC50 for human HeLa cells; type: functional
How it was run: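 Relative resistance is the IC50 in HeLa cells transfected with wild-type βIII-tubulin divided by the IC50 in parental HeLa cells. Each IC50 (nM) is the mean ± SEM of three independent assays.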

[4] = tested on: 1A9; assay: Resistance ratio of IC50 for human 1A9PTX10 cells to IC50 for human 1A9 cells; type: functional
How it was run: (§2)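 Relative resistance is the IC50 in the 1A9 tubulin-mutant line divided by the IC50 in parental 1A9 ovarian carcinoma cells. Each IC50 (nM) is the mean ± SEM of three independent assays.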

[5] = tested on: 1A9; assay: Resistance ratio of IC50 for human 1A9/A8 cells to IC50 for human 1A9 cells; type: functional
[6] = tested on: 1A9; assay: Cytotoxicity against human 1A9 cells by MTT assay; type: functional, cell-based; how it was run: as §1
[7] = tested on: microtubule (Bos taurus); assay: Binding affinity to microtubule (Bos taurus) after 30 mins at 30 degC by flutax-2 displacement method
[8] = tested on: microtubule (Bos taurus); assay: Binding affinity to microtubule (Bos taurus) after 30 mins at 40 degC by flutax-2 displacement method
[9] = molecular target: Tubulin (Bos taurus) (UniProt Q6B856+Q862L2+Q862F3); assay: Induction of calf brain tubulin polymerization assessed as tubulin concentration required to form microtubules by electron microscopy
How it was run: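 Critical tubulin concentration found by centrifugation and quantification of the polymer formed. Polymers adsorbed onto formvar/carbon-coated copper grids, stained with 1% uranyl acetate, and viewed by electron microscopy at 100 kV.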

[10] = tested on: A549; assay: Effect on microtubule cytoskeleton in human A549 cells assessed as induction of micronuleated cells with short microtubules in cytoplasm at 60 to 120 nM after 24 hrs by immunofluorescence assay; type: cell-based
How it was run: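 A549 cells were grown overnight on coverslips, then given DMSO vehicle or ligand (60 or 120 nM) for 24 h. Cells were permeabilized with Triton X-100 and fixed in 3.7% formaldehyde. Microtubules were stained with DM1A α-tubulin antibody and DNA with Hoechst 33342. Preparations were viewed by epifluorescence microscopy.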

[11] = tested on: microtubule (Bos taurus); assay: Binding affinity to microtubule (Bos taurus) after 30 mins at 35 degC by flutax-2 displacement method
[12] = Cytotoxicity against human 1A9PTX22 cells by MTT assay; type: functional, cell-based; conditions: 1A9/ptx-22; how it was run: as §1
[13] = Resistance ratio of IC50 for human A2780AD cells to IC50 for human A2780 cells; type: functional, A2780 ADR
[14] = Cytotoxicity against human 1A9PTX10 cells by MTT assay; type: functional, cell-based; conditions: 1A9/ptx-10; how it was run: as §1
[15] = tested on: HeLa; assay: Cytotoxicity against human HeLa cells by MTT assay; type: functional, cell-based; how it was run: as §1
[16] = tested on: microtubule (Bos taurus); assay: Binding affinity to microtubule (Bos taurus) after 30 mins at 26 degC by flutax-2 displacement method
[17] = Cytotoxicity against human A2780AD cells by MTT assay; type: functional, cell-based; conditions: A2780 ADR
[18] = tested on: 1A9; assay: Resistance ratio of IC50 for human 1A9PTX22 cells to IC50 for human 1A9 cells; type: functional; how it was run: as §2
[19] = tested on: A2780; assay: Cytotoxicity against human A2780 cells by MTT assay; type: functional, cell-based
[20] = tested on: A549; assay: Effect on microtubule cytoskeleton in human A549 cells assessed as induction of MS bundles of microtubules near membrane and nucleus at 50 to 500 nM after 24 hrs by immunofluorescence assay; type: cell-based
How it was run: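 A549 cells grown overnight on 12 mm round coverslips, then exposed 24 h to DMSO vehicle or ligand at serial concentrations. Permeabilized with Triton X100, fixed in 3.7% formaldehyde. Microtubules stained with DM1A anti-α-tubulin monoclonal, DNA with Hoechst 33342. Viewed by epifluorescence microscopy and imaged with a cooled CCD camera.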

[21] = Cell cycle arrest at G2/M phase in human A2780AD cells at 60 nM after 20 hrs by flow cytometry; type: functional, cell-based; conditions: A2780 ADR
[22] = tested on: microtubule (Bos taurus); assay: Binding affinity to microtubule (Bos taurus) after 30 mins at 27 degC by flutax-2 displacement method
[23] = tested on: microtubule (Bos taurus); assay: Binding affinity to microtubule (Bos taurus) after 30 mins at 32 degC by flutax-2 displacement method
[24] = tested on: A549; assay: Cell cycle arrest at G2/M phase in human A549 cells at 30 nM after 20 hrs by flow cytometry; type: functional, cell-based
[25] = Cytotoxicity against human MCF7/R cells by MTT assay; type: functional, cell-based; conditions: MCF7R
[26] = tested on: A549; assay: Cell cycle arrest at G2/M phase in human A549 cells at 60 nM after 20 hrs by flow cytometry; type: functional, cell-based
[27] = tested on: microtubule (Bos taurus); assay: Binding affinity to microtubule (Bos taurus) after 30 mins at 42 degC by flutax-2 displacement method
[28] = tested on: A2780; assay: Cell cycle arrest at G2/M phase in human A2780 cells at 60 nM after 20 hrs by flow cytometry; type: functional, cell-based
[29] = Cell cycle arrest at G2/M phase in human A2780AD cells at 30 nM after 20 hrs by flow cytometry; type: functional, cell-based; conditions: A2780 ADR
[30] = tested on: A2780; assay: Cell cycle arrest at G2/M phase in human A2780 cells at 30 nM after 20 hrs by flow cytometry; type: functional, cell-based
[31] = tested on: microtubule (Bos taurus); assay: Binding affinity to microtubule (Bos taurus) after 30 mins at 37 degC by flutax-2 displacement method
[32] = tested on: MCF7; assay: Cytotoxicity against human MCF7 cells by MTT assay; type: functional, cell-based

Compound	Kb [7]	Kb [8]	Activity [9]	Kb [11]	Kb [16]	IC50 [1]	IC50 [2]	Ratio IC50 [3]	Ratio IC50 [4]	Ratio IC50 [5]	IC50 [6]	Activity [10]	IC50 [12]	Ratio IC50 [13]	IC50 [14]	IC50 [15]	IC50 [17]	Ratio IC50 [18]	IC50 [19]	IC50 [25]	also measured
CC(=O)O[C@H]1C(=O)[C@@]2(C)[C@H]([C@H](OC(=O)c3ccccc3)[C@]3(O)C[C@H](OC(=O)[C@H](O)[C@@H](NC(=O)c4ccccc4)c4ccccc4)C(C)=C1C3(C)C)[C@]1(OC(C)=O)CO[C@@H]1C[C@@H]2O [PACLITAXEL]			4.2 µM			4.2 nM					3.9 nM		32.8 nM		81.4 nM	0.7 nM	1240 nM		0.4 nM		Activity [20]: Active
CC(=O)O[C@@]12CO[C@@H]1C[C@H](O)[C@@]1(C)C(=O)[C@H](OC(=O)C3CC3)C3=C(C)[C@@H](OC(=O)[C@H](O)[C@H](C=C(C)C)NC(=O)OC(C)(C)C)C[C@@](O)([C@@H](OC(=O)c4ccccc4)[C@H]21)C3(C)C	10 ×10⁷ /M	7 ×10⁷ /M	0.9 µM	8 ×10⁷ /M	12 ×10⁷ /M	12.2 nM	11.2 nM	5.3	2.2	2.4	5 nM	Active	7.9 nM	2.1	10.8 nM	2.1 nM	10.9 nM	1.6	5.2 nM	2.1 nM	Activity [21]: Active; Kb [22]: 11 ×10⁷ /M; Kb [23]: 9 ×10⁷ /M; Activity [24]: Active; Activity [26]: Active; Kb [27]: 6 ×10⁷ /M; Activity [28]: Active; Activity [29]: Active; Activity [30]: Active; Kb [31]: 7 ×10⁷ /M
CC(=O)O[C@H]1C(=O)[C@@]2(C)[C@H]([C@H](OC(=O)c3ccccc3)[C@]3(O)C[C@H](OC(=O)[C@H](O)[C@H](CC(C)C)NC(=O)OC(C)(C)C)C(C)=C1C3(C)C)[C@]1(OC(C)=O)CO[C@@H]1C[C@@H]2O	2.7 ×10⁷ /M	2.7 ×10⁷ /M	1.6 µM	2.4 ×10⁷ /M	3 ×10⁷ /M	11.5 nM	11.2 nM	2.5	0.7	4.7	2.4 nM	Active	4.95 nM	7.9	1.75 nM	4.4 nM	29.1 nM	2	3.7 nM	2.8 nM	Activity [21]: Active; Kb [22]: 2.8 ×10⁷ /M; Kb [23]: 2.7 ×10⁷ /M; Activity [24]: Active; IC50 [32]: 0.35 nM; Activity [26]: Active; Kb [27]: 2.5 ×10⁷ /M; Activity [28]: Active; Activity [29]: Active; Activity [30]: Active; Kb [31]: 2.3 ×10⁷ /M

Now from value to molecule, other results behind:

Kb [7]	Kb [8]	Activity [9]	Kb [11]	Kb [16]	Compound	IC50 [1]	IC50 [2]	Ratio IC50 [3]	Ratio IC50 [4]	Ratio IC50 [5]	IC50 [6]	Activity [10]	IC50 [12]	Ratio IC50 [13]	IC50 [14]	IC50 [15]	IC50 [17]	Ratio IC50 [18]	IC50 [19]	IC50 [25]	also measured
85 ×10⁷ /M	52 ×10⁷ /M	2.9 µM	87 ×10⁷ /M	124 ×10⁷ /M	C/C=C(\C)C(=O)N[C@@H](c1ccccc1)[C@@H](O)C(=O)O[C@H]1C[C@@]2(O)[C@@H](OC(=O)c3cccc(N=[N+]=[N-])c3)[C@@H]3[C@]4(OC(C)=O)CO[C@@H]4C[C@H](OC(=O)CC)[C@@]3(C)C(=O)[C@H](O)C(=C1C)C2(C)C	2 nM	10.2 nM	3.2	5	0.9	2.3 nM	Active	1.9 nM	5.2	11.6 nM	3.2 nM	14 nM	0.83			
748 ×10⁷ /M	355 ×10⁷ /M	3.6 µM	628 ×10⁷ /M	612 ×10⁷ /M	CCC(=O)O[C@H]1C(=O)[C@@]2(C)[C@H]([C@H](OC(=O)c3cccc(N=[N+]=[N-])c3)[C@]3(O)C[C@H](OC(=O)[C@H](O)[C@@H](NC(=O)OC(C)(C)C)c4ccccc4)C(C)=C1C3(C)C)[C@]1(OC(C)=O)CO[C@@H]1C[C@@H]2O	3.8 nM	16 nM	1.7	0.4	1.2	3.1 nM	Active	12 nM	1.3	2.4 nM	9.2 nM	9.1 nM		7 nM	153 nM	IC50 [32]: 1.9 nM
		2.4 µM			CC(=O)O[C@@]12CO[C@@H]1C[C@H](O)[C@@]1(C)C(=O)[C@H](O)C3=C(C)[C@@H](OC(=O)[C@H](O)[C@@H](NC(=O)OC(C)(C)C)c4ccccc4)C[C@@](O)([C@@H](OC(=O)c4ccccc4)[C@H]21)C3(C)C [DOCETAXEL]												290 nM				

Source: ChEMBL document CHEMBL3352049, “Taxanes with high potency inducing tubulin assembly overcome tumoural cell resistances” (Bioorg Med Chem, 2014)
